hIAP inh: blocks human intestinal alkaline phosphatase. P09923. purified IAP, CDP-Star luminescence, 30 min. inhibition, % at 10 µM. actives 0.12% (n = 330,000). AID 2544;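 active = inhibition reaching a set limit with compound at 10 µM in the primary screen, cut at about 35% in these data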;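 also: plate controls were DMSO wells with enzyme for no effect and no-enzyme buffer wells for full effect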
Target sequence (P09923 whole entry, looked up): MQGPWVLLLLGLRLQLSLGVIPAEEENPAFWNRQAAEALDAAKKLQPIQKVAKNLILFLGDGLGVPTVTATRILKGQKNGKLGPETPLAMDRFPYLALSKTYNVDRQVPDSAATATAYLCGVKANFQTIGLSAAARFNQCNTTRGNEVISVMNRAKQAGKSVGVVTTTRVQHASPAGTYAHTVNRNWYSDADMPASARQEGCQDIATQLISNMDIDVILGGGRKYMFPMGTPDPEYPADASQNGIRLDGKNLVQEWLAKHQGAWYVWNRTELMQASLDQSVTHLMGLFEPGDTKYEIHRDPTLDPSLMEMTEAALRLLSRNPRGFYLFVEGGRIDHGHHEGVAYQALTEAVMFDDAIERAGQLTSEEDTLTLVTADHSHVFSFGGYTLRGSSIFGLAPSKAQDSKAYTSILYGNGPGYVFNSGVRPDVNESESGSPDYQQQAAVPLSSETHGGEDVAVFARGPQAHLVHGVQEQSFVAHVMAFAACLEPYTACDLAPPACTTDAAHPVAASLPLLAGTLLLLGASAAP
mIAP block: mouse IAP inhibition; purified mouse IAP, CDP-Star luminescence, 30 min; actives 0.2% (n = 330,000); inhibition, % at 10 µM; AID 2806;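 active = inhibition of at least 40% at 10 µM in the primary screen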;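 also: plate controls were DMSO with enzyme for no effect and no enzyme wells for full effect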
bIAP inh: blocks bovine intestinal alkaline phosphatase activity. 190,000 tested, under 10 active. purified bovine IAP, CDP-star luminescence, 30 min. AID 1019. inhibition, % at 20 µM;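 active = over 50% inhibition of intestinal alkaline phosphatase at 20 µM in the single-dose screen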
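System: purified bovine intestinal alkaline phosphatase (IAP) enzyme; Input: IAP diluted 1/65,000,000 in the well; Measured by: CDP-star luminescence signal; Compound dosing: 20 µM single dose; Incubation: 30 min reaction at room temperature.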
mIAP act: increases mouse intestinal alkaline phosphatase activity. muIAP, CDP-Star luminescence, 30 min; active compounds read high; 1 = vehicle-only enzyme signal, 0 = enzyme-free wells. activation factor at 10 µM. actives 0.24% (n = 330,000);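 active = activation factor of at least 2 at 20 µM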
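Assay system: mouse IAP enzyme; Reagent: CDP-Star chemiluminescent phosphatase substrate; Compound: DMSO-dissolved test compounds; Incubation: 30 min, room temperature; Technique: luminescence from enzymatic CDP-Star hydrolysis; Controls: DMSO-only wells and no-enzyme negative control.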
bIAP activator: increases bovine intestinal alkaline phosphatase activity. purified bovine IAP, CDP-star luminescence, 30 min; active compounds read high; fold of DMSO-control signal, blank-subtracted. activation factor at 20 µM. actives 0.17% (n = 200,000). AID 1016;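 active = activation factor of 2 or more at 20 µM, a signal rise over negative controls twice the positive control's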
hIAP act: increases human intestinal alkaline phosphatase activity; P09923; purified human IAP, CDP-Star luminescence, 30 min; active compounds read high; 1 = vehicle-only enzyme, 0 = enzyme-free background; activation factor at 10 µM; actives 0.16% (n = 330,000);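 active = activation factor of the enzyme at least 2-fold when tested at 20 µM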
An asterisk follows results filed as active; i = inactive; . = not tested or not shown. Sampled rows, rich in hits. Any-hit rate of the full collection: about 0.79%.

SMILES	hIAP inh	mIAP block	bIAP inh	mIAP act	bIAP activator	hIAP act
Cc1ccn2c(Nc3ccccc3C)c(-c3ccccn3)nc2c1	-22	12	-112	0.88	2.1*	1.2
COc1ccc(C(=O)Nc2nc3ccccc3[nH]2)cc1OC	3	4	-122	0.96	2.2*	0.97
Cc1ccc(Oc2c(CO)c(-c3ccccc3)nn2C)cc1	-11	1	12	0.99	0.9	1.1
CCOc1ccc(NS(=O)(=O)c2ccc(C(=O)NCCCN3CCCC3=O)cc2)cc1	-13	-5	.	1	.	1.1
COc1ccccc1CNC(=O)CSCc1cnn(-c2ccccc2)c1-n1cccc1	-3	-8	-258	1.1	3.6*	1
Nc1ccc(S(=O)(=O)NNC(=O)C(=O)NNc2ccccn2)cc1	-166	27	-30	0.73	1.3	2.7*
Cc1ccc(NC(=O)c2ccc(Cl)c(S(=O)(=O)Nc3c(C)n(C)n(-c4ccccc4)c3=O)c2)cc1Cl	-16	8	.	0.92	.	1.2
COc1ccc(NC(=O)NC23CC4(C)CC(C)(CC(C)(C4)C2)C3)cc1OC	13	-294	8	3.9*	0.9	0.87
CC12CC3CC(C)(C1)CC(C(=O)Nc1nncs1)(C3)C2	10	3	.	0.97	.	0.9
CN1CCC(=NNC(=O)C(=O)NC(C)(C)C)CC1	4	9	-276	0.91	3.8*	0.96
COc1ccc(CCNC(=O)c2cc(-c3ccc(C)c(C)c3O)n[nH]2)cc1OC	-91	-8	-37	1.1	1.4	1.9
CCCN(CCC)C(=O)CSc1nc2n[nH]c(C)c2c(=N)n1-c1ccc(OCC)cc1	10	-8	-111	1.1	2.1*	0.9
CCOC(=O)c1c(NC(=O)CSc2nc3ccc(C)cc3[nH]2)sc2c1CC(C)(C)NC2(C)C	-46	-1	.	1	.	1.5
COc1ccc(OC)c(NC(=S)NCCCN2CCOCC2)c1	1	-9	-140	1.1	2.4*	0.99
O=C(Nc1ccccc1Cl)C1CCN(Cc2cnn(-c3ccccc3)c2-n2cccc2)CC1	-1	8	-44	0.92	1.4	1
COc1ccc(C(=O)N(C)c2ccccc2C(=O)NCCc2ccccc2)cc1	10	0	.	1	.	0.91
Cc1ccc(N2C(=O)N(CC(=O)Nc3cc(F)ccc3C)C(=O)C2C)cc1 (configuration not stated)	-20	4	.	0.96	.	1.2
CC(C)c1ccc(NC(=O)C(c2ccccc2)N2CC(=O)Nc3ccccc32)cc1 (configuration not stated)	3	-108	-5	2.1*	1.1	0.97
O=C(CSc1nnc(COc2ccccc2Cl)o1)Nc1ccccc1	0	13	.	0.87	.	1
O=C(NCc1cccs1)Nc1cccc(Cl)c1	-4	-84	.	1.8	.	1
CC1(C)CC(=O)C=C(NCC(O)c2ccccc2)C1 (configuration not stated)	-3	-1	.	1	.	1
O=C(NCCc1ccccc1)c1n[nH]c2ccccc12	19	-2	-96	1	2*	0.81
COc1ccc(C=NNc2ccc([N+](=O)[O-])cc2S(=O)(=O)Nc2ccccc2C(=O)O)cc1OC	9	42*	.	0.58	.	0.91
COc1ccc(NC(=O)Nc2ccc3c(c2)N(C)C(=O)CS3)cc1OC	-20	-122	-9	2.2*	1.1	1.2
c1ccc(-c2nccc(-c3ccco3)n2)nc1	-13	0	0	1	1	1.1
SMILES	hIAP inh	mIAP block	bIAP inh	mIAP act	bIAP activator	hIAP act
FC(F)(F)c1ccc(NC(=S)NCc2ccccc2)cc1	-10	-100	13	2*	0.9	1.1
O=C(NC1CCCC1)c1sc(=S)n2c1[nH]c(=O)c1ccccc12	3	5	13	0.95	0.9	0.97
CCOc1ccc(NS(=O)(=O)c2ccc(NS(=O)(=O)c3ccc(SC)cc3)cc2)cc1	0	11	14	0.89	0.9	0.99
CC(=O)NNc1ncnc2c1cnn2-c1ccc(C)c(Cl)c1	-57	-18	-14	1.2	1.1	1.6
O=C1CC(c2ccc(O)cc2)Oc2cc(O)cc(O)c21 (configuration not stated)	-2	-1	-13	1	1.1	1
COC(=O)N/N=C(C)\C=C\c1ccco1	-7	1	i	0.99	6.4*	1.1
Cc1cccc2nc(CSc3nc4ccccc4[nH]3)cn12	8	10	-155	0.9	2.6*	0.92
Cc1nc2scc(C)n2c(=O)c1S(=O)(=O)Nc1ccc(N2CCOCC2)cc1	23	1	.	0.99	.	0.77
Cn1c(=O)[nH]c(=O)c2c1nc(N1CCCCCC1)n2CCCSc1nc2ccccc2o1	-1	-9	i	1.1	6.8*	1
CC(C)c1ccc(OCC(=O)NNC(=S)NC(=O)C2CC2)cc1	4	13	.	0.87	.	0.96
Cc1ccc(NC(=O)Nc2ccccc2F)cc1S(=O)(=O)N1CCOCC1	-15	-158	.	2.6*	.	1.1
COC(=O)N/N=C/c1c(C)nn(-c2cccc(Cl)c2)c1Cl	10	4	-201	0.96	3*	0.9
Cc1ccc(NC(=S)NC2CC3CCCC(C2)N3Cc2cccs2)cc1 (configuration not stated)	-34	-318	-95	4.2*	2*	1.3
CC(C)CNC(=S)NC(=O)c1csc([N+](=O)[O-])c1	-18	11	.	0.89	.	1.2
Cc1cccc(NC(=S)NC2CC3CCCC(C2)N3Cc2cccs2)c1 (configuration not stated)	10	-488	-20	5.9*	1.2	0.9
CC(=O)N(c1nnc(-c2cccc(C)c2)s1)C1CCCC1	-12	-2	.	1	.	1.1
c1ccc(N2N=C(c3cccs3)CC2c2ccco2)cc1 (configuration not stated)	18	-108	-14	2.1*	1.1	0.82
Cc1cc(NC(=O)c2ccc(N3C(=O)CCC3=O)cc2)no1	0	-1	8	1	0.9	1
CC1=C(C(=O)OC2CCCC(C)C2)C(c2ccccc2)NC(=O)N1 (configuration not stated)	-3	0	.	1	.	1
CCn1c(SCC(=O)NC2CC2)nnc1-c1cccc(OC)c1	-18	-2	.	1	.	1.2
Cc1ccc(S(=O)(=O)N(CC(=O)Nc2cccc(N(C)S(C)(=O)=O)c2)c2ccc(Cl)c(Cl)c2)cc1	-14	-158	-36	2.6*	1.4	1.1
Cc1cc(SCC(=O)NCCCN2CCCC2=O)nc2ccccc12	2	-4	.	1	.	0.98
S=C(NCC1CCCCC1)Nc1ccc(Oc2ccccc2)cc1	5	-226	-18	3.3*	1.2	0.95

Source: PubChem
